Data set [1] concerns pAkt (Ser-473) in LNCaP cells. In words: Western blot assay of Akt phosphorylation. In kind it is cell-based. The settings on record: 2-μM drug, 100-ng/mL EGF, 30 min, serum-starved LNCaP. Summed up:
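Cells were lysed in buffer with protease inhibitors, and protein was quantified by BCA. Equal protein amounts were run on 10 % SDS-PAGE and transferred to nitrocellulose. Blots were probed for phospho-Akt (Ser-473) and total Akt, followed by HRP-conjugated secondary antibodies and chemiluminescent detection.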

For a further data set, the system named is DU145 cells. As to the kind of experiment: Cytotoxicity assay. The note with it: read-out: IC50 (Mean ± SE); DU145, PSMA negative, 72 h, n=6. In kind it is cell-based. Summed up:
(§1)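 DU145 and LNCaP were grown in RPMI-1640 and PC3 in F-12K, all with 10 % FBS. Cells were seeded at 5,000 per well. After 12 h, test compound (free or micelle-loaded) in PBS was added at 0, 0.1, 1, 5, 10, 50 or 100 μM. PBS and TCA served as negative and positive controls. After 72 h, 55-μM resazurin solution was added for 4 h at 37 °C, then resorufin fluorescence was read (ex 560/em 590 nm). IC50 was taken as the midpoint between controls on each plate.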

A further data set relates to LNCaP cells. As to the kind of experiment: Cytotoxicity assay. The settings on record: for selective cytotoxicity: LNCaP versus DU145 and PC3; for IC50: read-out: IC50 (Mean ± SE), LNCaP, PSMA positive, PTEN-deficient, 72 h, n=6. In kind it is cell-based. Summed up: as §1
Another data set relates to PC3 cells. In words: Cytotoxicity assay. In kind it is cell-based. The note with it: read-out: IC50 (Mean ± SE); PC3, PSMA negative, 72 h, n=6. Summed up:
as §1

The next data set relates to cell growth. The note with it: cited from earlier work.

The structures appear in SMILES notation.

Consider `Cc1cc(C(C)N(CCO)c2ccccc2)c2nc(N3CCOCC3)cc(=O)n2c1` (centres unmarked) [BL05], for which, in data set [1], the “phosphorylation of Akt (Ser473)” value is “inhibited phosphorylation of Akt”. For the same molecule, the half-inhibitory concentration (IC50) stood at 32.4 ± 0.67 µM in the data set on DU145 cells, 4.04 ± 0.11 µM with LNCaP cells and 23.4 ± 0.74 µM in the data set with PC3 cells. Moreover, the selective cytotoxicity result in the data set with LNCaP cells is “selective cytotoxicity to LNCaP cells”.
Regarding `CC1(C)C(=CC=C2CCCC(C=CC3=[N+](CCCCS(=O)(=O)[O-])c4ccc5ccccc5c4C3(C)C)=C2Cl)N(CCCCS(=O)(=O)[O-])c2ccc3ccccc3c21.[Na+]` [IR-820], the “concentration at which cell growth is significantly inhibited” value with cell growth is “greater than 5 μM”.
For the molecule `Cc1cc(C(C)Nc2ccccc2)c2nc(N3CCOCC3)cc(=O)n2c1` (centres unmarked) [TGX-221], the “phosphorylation of Akt (Ser473)” value in data set [1] is given as “inhibited phosphorylation of Akt”. The figures for the IC50 in the data set with DU145 cells, in the data set on LNCaP cells and in the data set with PC3 cells were 35.6 ± 0.12 µM, 3.98 ± 0.18 µM and 18.2 ± 0.85 µM, respectively. For the same molecule, the selective cytotoxicity entry in the data set on LNCaP cells is “selective cytotoxicity to LNCaP cells”.

A word on the IC50: it is the concentration needed to halve the response being measured.

(Values after article PMC3601665 (Molecular pharmaceutics, 2012).)
